In brackets after ≈: the same amount, converted by molar mass. Blank lines part the entries; values can stand above or below the compound they belong to.
Columns and labels:
Type in all cases: functional
Escherichia coli = experiment: In vitro inhibitory activity against Escherichia coli (250 UC5)
Summary of the method: (§1)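 Two-fold agar dilution on Mueller-Hinton agar (pH 7.4). Inoculum from overnight plate cultures suspended in Mueller-Hinton broth, adjusted to 10^9 CFU/mL, diluted 1:200 and spotted by multipoint inoculator at about 10^4 CFU/spot. Plates incubated 37 °C for 20 h. MIC taken as lowest concentration with no visible growth.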

Haemophilus influenzae [1] = experiment: In vitro inhibitory activity against Haemophilus influenzae (351CB12); summary of the method: as §1
Haemophilus influenzae [2] = experiment: In vitro inhibitory activity against Haemophilus influenzae (351HT3); summary of the method: as §1
[3] = system: Staphylococcus epidermidis; experiment: In vitro inhibitory activity against Staphylococcus epidermidis (EryRi 012GO11i); summary of the method: as §1
Staphylococcus aureus [4] = experiment: In vitro inhibitory activity against Staphylococcus aureus (011UC4); summary of the method: as §1
Staphylococcus aureus [5] = experiment: In vitro inhibitory activity against Staphylococcus aureus (EryRi 011GO25i); summary of the method: as §1
Streptococcus pneumoniae [6] = experiment: In vitro inhibitory activity against Streptococcus pneumoniae (032UC1); summary of the method: as §1
Streptococcus pneumoniae [7] = experiment: In vitro inhibitory activity against Streptococcus pneumoniae (EryRc 030SJ1); summary of the method: as §1
Streptococcus pneumoniae [8] = experiment: In vitro inhibitory activity against Streptococcus pneumoniae (EryRi 030SJ5i); summary of the method: as §1
Streptococcus pyogenes = experiment: In vitro inhibitory activity against Streptococcus pyogenes (02A1UC1); summary of the method: as §1
Staphylococcus aureus [9] = experiment: In vitro inhibitory activity against Staphylococcus aureus (EryRc 011CB20); summary of the method: as §1
Haemophilus [10] = experiment: In vitro inhibitory activity against Haemophilus AmpR (37)
Haemophilus [11] = experiment: In vitro inhibitory activity against Haemophilus AmpS (43)
Mus musculus [12] = experiment: In Vivo evaluation for its effective dose against Haemophilus influenzae (351RD7 AmpR beta (+))
Summary of the method: (§2)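 Male Charles River CD1 mice, 20-22 g, 10 per dose group, infected intraperitoneally with 0.5 mL diluted overnight broth culture (physiological buffer or 5% hog mucine) at 10-100 times the minimal lethal dose. Compound suspended in carboxymethylcellulose, 0.5 mL given orally immediately and 4 h postinfection. Survival followed 8-10 days; ED50 (unitary dose protecting 50% from death) by Litchfield-Wilcoxon probit method.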

Mus musculus [13] = experiment: In Vivo evaluation for its effective dose against Haemophilus influenzae (351GR1); summary of the method: as §2
Mus musculus [14] = experiment: In Vivo evaluation for its effective dose against Haemophilus influenzae (351TO19 AmpR beta (-)); summary of the method: as §2
Enterococcus [15] = experiment: In vitro inhibitory activity against enterococci EryRc (13)
Enterococcus [16] = experiment: In vitro inhibitory activity against enterococci EryRi (19)
Mus musculus [17] = experiment: In Vivo evaluation for its effective dose against Staphylococcus aureus (011GO25 EryRi.; summary of the method: as §2
Mus musculus [18] = experiment: In Vivo evaluation for its effective dose against Staphylococcus aureus (011UC4).; summary of the method: as §2
Mus musculus [19] = experiment: In Vivo evaluation for its effective dose against Streptococcus pneumoniae (030Cr29 EryRc); summary of the method: as §2
Mus musculus [20] = experiment: In Vivo evaluation for its effective dose against Streptococcus pneumoniae (030MV2 EryRc); summary of the method: as §2
Mus musculus [21] = experiment: In Vivo evaluation for its effective dose against Streptococcus pneumoniae (030RO1 EryRi); summary of the method: as §2
Mus musculus [22] = experiment: In Vivo evaluation for its effective dose against Streptococcus pneumoniae (030SJ1 EryRc); summary of the method: as §2
Mus musculus [23] = experiment: In Vivo evaluation for its effective dose against Streptococcus pneumoniae (030SJ6 EryRc); summary of the method: as §2
Mus musculus [24] = experiment: In Vivo evaluation for its effective dose against Streptococcus pneumoniae (032UC1); summary of the method: as §2
Mus musculus [25] = experiment: In Vivo evaluation for its effective dose against Streptococcus pyogenes (02A1UC1); summary of the method: as §2
[26] = In vitro inhibitory activity against Pneumococci EryRc (34)
[27] = In vitro inhibitory activity against Pneumococci PenR (65)
Streptococcus sp. [28] = experiment: In vitro inhibitory activity against Streptococci EryR (27)
Streptococcus sp. [29] = experiment: In vitro inhibitory activity against Streptococci EryRi (98)
Staphylococcus sp. [30] = experiment: In vitro inhibitory activity against Staphylococci EryRc (23)
Staphylococcus sp. [31] = experiment: In vitro inhibitory activity against Staphylococci EryRi (65)

- MIC (Escherichia coli): 40 µg/mL (≈ 48.4 µM)
- MIC (Haemophilus influenzae [1]): 2.5 µg/mL (≈ 3.03 µM)
- MIC (Haemophilus influenzae [2]): 2.5 µg/mL (≈ 3.03 µM)
- MIC [3]: 0.08 µg/mL (≈ 0.0968 µM)
- MIC (Staphylococcus aureus [4]): 0.08 µg/mL (≈ 0.0968 µM)
- MIC (Staphylococcus aureus [5]): 0.3 µg/mL (≈ 0.363 µM)
- MIC (Streptococcus pneumoniae [6]): 0.02 µg/mL (≈ 0.0242 µM)
- MIC (Streptococcus pneumoniae [7]): 20 µg/mL (≈ 24.2 µM)
- MIC (Streptococcus pneumoniae [8]): 0.08 µg/mL (≈ 0.0968 µM)
- MIC (Streptococcus pyogenes): 0.02 µg/mL (≈ 0.0242 µM)
- MIC (Staphylococcus aureus [9]): 40 µg/mL (≈ 48.4 µM)
SMILES: CC[C@H]1OC(=O)[C@H](C)C(=O)[C@H](C)[C@@H](O[C@@H]2O[C@H](C)C[C@H](N(C)C)[C@H]2O)[C@](C)(OC)C[C@@H](C)C(=O)[C@H](C)[C@H]2N(CCCCc3ccnc4c(OC)cccc34)C(=O)O[C@]12C

- MIC (Escherichia coli): 40 µg/mL (≈ 48.4 µM)
- MIC (Haemophilus influenzae [1]): 1.2 µg/mL (≈ 1.45 µM)
- MIC (Haemophilus influenzae [2]): 0.6 µg/mL (≈ 0.725 µM)
- MIC [3]: 0.15 µg/mL (≈ 0.181 µM)
- MIC (Staphylococcus aureus [4]): 0.04 µg/mL (≈ 0.0484 µM)
- MIC (Staphylococcus aureus [5]): 0.15 µg/mL (≈ 0.181 µM)
- MIC (Streptococcus pneumoniae [6]): 0.02 µg/mL (≈ 0.0242 µM)
- MIC (Streptococcus pneumoniae [7]): 2.5 µg/mL (≈ 3.02 µM)
- MIC (Streptococcus pneumoniae [8]): 0.15 µg/mL (≈ 0.181 µM)
- MIC (Streptococcus pyogenes): 0.02 µg/mL (≈ 0.0242 µM)
- MIC (Staphylococcus aureus [9]): 40 µg/mL (≈ 48.4 µM)
SMILES: CC[C@H]1OC(=O)[C@H](C)C(=O)[C@H](C)[C@@H](O[C@@H]2O[C@H](C)C[C@H](N(C)C)[C@H]2O)[C@](C)(OC)C[C@@H](C)C(=O)[C@@H](C)[C@H]2N(NCCCc3ccnc4c(OC)cccc34)C(=O)O[C@]12C

- MIC50 (Haemophilus [10]): 1.2 µg/mL (≈ 3.43 µM)
- MIC90 (Haemophilus [10]): 1 µg/mL (≈ 2.86 µM)
- MIC50 (Haemophilus [11]): 0.3 µg/mL (≈ 0.859 µM)
- MIC90 (Haemophilus [11]): 0.6 µg/mL (≈ 1.72 µM)
SMILES: CC1(C)S[C@@H]2[C@H](NC(=O)[C@H](N)c3ccccc3)C(=O)N2[C@H]1C(=O)O [AMPICILLIN]
- ED50 (Mus musculus [12]): > 600 mg/kg
- ED50 (Mus musculus [13]): 5.5 mg/kg
- ED50 (Mus musculus [14]): 39 mg/kg

- MIC50 (Enterococcus [15]): 40 µg/mL (≈ 54.5 µM)
- MIC90 (Enterococcus [15]): 40 µg/mL (≈ 54.5 µM)
- MIC50 (Enterococcus [16]): 2.5 µg/mL (≈ 3.41 µM)
- MIC90 (Enterococcus [16]): 10 µg/mL (≈ 13.6 µM)
- MIC (Escherichia coli): 40 µg/mL (≈ 54.5 µM)
- MIC (Haemophilus influenzae [1]): 2.5 µg/mL (≈ 3.41 µM)
- MIC (Haemophilus influenzae [2]): 2.5 µg/mL (≈ 3.41 µM)
- MIC50 (Haemophilus [10]): 1.2 µg/mL (≈ 1.64 µM)
- MIC90 (Haemophilus [10]): 10 µg/mL (≈ 13.6 µM)
- MIC50 (Haemophilus [11]): 1.2 µg/mL (≈ 1.64 µM)
- MIC90 (Haemophilus [11]): 5 µg/mL (≈ 6.81 µM)
- MIC50 [26]: 40 µg/mL (≈ 54.5 µM)
- MIC90 [26]: 40 µg/mL (≈ 54.5 µM)
- MIC50 [27]: 0.6 µg/mL (≈ 0.818 µM)
- MIC90 [27]: 40 µg/mL (≈ 54.5 µM)
- MIC [3]: 40 µg/mL (≈ 54.5 µM)
- MIC50 (Streptococcus sp. [28]): 5 µg/mL (≈ 6.81 µM)
- MIC90 (Streptococcus sp. [28]): 40 µg/mL (≈ 54.5 µM)
- MIC50 (Streptococcus sp. [29]): 20 µg/mL (≈ 27.3 µM)
- MIC90 (Streptococcus sp. [29]): 40 µg/mL (≈ 54.5 µM)
- MIC50 (Staphylococcus sp. [30]): 40 µg/mL (≈ 54.5 µM)
- MIC90 (Staphylococcus sp. [30]): 40 µg/mL (≈ 54.5 µM)
- MIC50 (Staphylococcus sp. [31]): 40 µg/mL (≈ 54.5 µM)
- MIC90 (Staphylococcus sp. [31]): 40 µg/mL (≈ 54.5 µM)
- MIC (Staphylococcus aureus [4]): 0.3 µg/mL (≈ 0.409 µM)
- MIC (Staphylococcus aureus [5]): 40 µg/mL (≈ 54.5 µM)
- MIC (Streptococcus pneumoniae [6]): 0.08 µg/mL (≈ 0.109 µM)
- MIC (Streptococcus pneumoniae [7]): 40 µg/mL (≈ 54.5 µM)
- MIC (Streptococcus pneumoniae [8]): 40 µg/mL (≈ 54.5 µM)
- MIC (Streptococcus pyogenes): 0.08 µg/mL (≈ 0.109 µM)
- MIC (Staphylococcus aureus [9]): 40 µg/mL (≈ 54.5 µM)
SMILES: CC[C@H]1OC(=O)[C@H](C)[C@@H](O[C@H]2C[C@@](C)(OC)[C@@H](O)[C@H](C)O2)[C@H](C)[C@@H](O[C@@H]2O[C@H](C)C[C@H](N(C)C)[C@H]2O)[C@](C)(O)C[C@@H](C)C(=O)[C@H](C)[C@@H](O)[C@]1(C)O [ERYTHROMYCIN]
- ED50 (Mus musculus [12]): 326 mg/kg
- ED50 (Mus musculus [13]): 346 mg/kg
- ED50 (Mus musculus [14]): 442 mg/kg
- ED50 (Mus musculus [17]): > 100 mg/kg
- ED50 (Mus musculus [18]): 57 mg/kg
- ED50 (Mus musculus [19]): > 100 mg/kg
- ED50 (Mus musculus [20]): > 100 mg/kg
- ED50 (Mus musculus [21]): > 100 mg/kg
- ED50 (Mus musculus [22]): > 100 mg/kg
- ED50 (Mus musculus [23]): > 100 mg/kg
- ED50 (Mus musculus [24]): 18.3 mg/kg
- ED50 (Mus musculus [25]): 300 mg/kg

Reference: ChEMBL document CHEMBL1131139, “Synthesis and antibacterial activity of ketolides (6-O-methyl-3-oxoerythromycin derivatives): a new class of antibacterials highly potent against macrolide-resistant and -susceptible respiratory pathogens” (1998)
